SENP1 FRET inh: human SENP1 catalytic domain inhibitors, primary screen, biochemical, FRET, uHTS; Sentrin-specific protease 1 (Homo sapiens), Q9P0U3; recombinant SENP1 catalytic domain, CyPet-SUMO1-YPet FRET cleavage; inhibition, % at 10 µM; hit rate 0.21% among 360,000;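 active = inhibition at least 30% at 10 µM, raw YFP signal under a set limit, fluorescence ratio 0.5 to 1.5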;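 also: 0% = enzyme with DMSO and 100% = no enzyme wells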
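Test system: human SENP1 catalytic domain; medium: Tris pH 8 buffer plus EDTA, NaCl, BME, BSA, NP40, catalase; incubation: 50 min reaction at room temperature; technique: FRET, CFP and YFP emission; controls: no-enzyme low control and enzyme-plus-DMSO high control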
ABCB6 inh MLPCN: ABCB6 transporter inhibitors, primary screen, K562-ABCB6 cells, flow cytometry, MLPCN library; fluorescence ratio to DMSO, % at 10 µM; hit rate 0.19% among 360,000; ATP-binding cassette sub-family B member 6 (Homo sapiens), Q9NP58; K562-ABCB6 porphyrin accumulation, 1 h; hits give low values; AID 602162, 2011;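 active = fluorescence ratio to DMSO below 75%, the collection mean minus 3 SD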;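 also: signal is porphyrin accumulated inside mitochondria; 100% equals median channel fluorescence of DMSO control wells; lower ratio means ABCB6 inhibition with less porphyrin fluorescence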
Target sequence (Q9NP58 whole entry, looked up): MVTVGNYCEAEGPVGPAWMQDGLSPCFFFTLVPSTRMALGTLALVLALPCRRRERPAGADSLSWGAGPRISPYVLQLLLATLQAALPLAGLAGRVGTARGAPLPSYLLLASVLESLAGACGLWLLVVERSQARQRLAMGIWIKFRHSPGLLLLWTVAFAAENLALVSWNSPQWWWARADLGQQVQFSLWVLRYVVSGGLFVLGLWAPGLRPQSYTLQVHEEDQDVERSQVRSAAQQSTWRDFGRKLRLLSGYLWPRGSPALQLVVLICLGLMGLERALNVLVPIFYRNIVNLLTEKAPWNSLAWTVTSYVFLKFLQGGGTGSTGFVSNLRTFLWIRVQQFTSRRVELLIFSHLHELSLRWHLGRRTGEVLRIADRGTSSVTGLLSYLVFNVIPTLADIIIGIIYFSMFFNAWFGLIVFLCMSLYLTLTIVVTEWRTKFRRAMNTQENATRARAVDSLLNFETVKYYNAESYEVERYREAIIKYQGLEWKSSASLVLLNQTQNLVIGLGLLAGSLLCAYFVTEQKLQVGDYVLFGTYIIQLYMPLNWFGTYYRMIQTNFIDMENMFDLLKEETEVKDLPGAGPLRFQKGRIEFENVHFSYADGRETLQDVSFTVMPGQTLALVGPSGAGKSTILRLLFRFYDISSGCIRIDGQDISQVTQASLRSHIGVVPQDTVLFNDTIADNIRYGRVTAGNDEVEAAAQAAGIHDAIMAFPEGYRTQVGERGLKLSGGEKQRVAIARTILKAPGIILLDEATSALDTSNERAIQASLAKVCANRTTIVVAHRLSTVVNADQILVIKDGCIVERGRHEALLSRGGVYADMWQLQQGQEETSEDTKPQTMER
hiPSC survival: enhancers of single-cell hiPSC survival, primary screen, ATPlite luminescence | survival enhancement, % at 20 µM | hit rate 0.044% among 360,000 | AID 602274, 2012 | 100% = ROCK inhibitor wells, 0% = DMSO; in the data active = survival enhancement above about 18%;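 also: cells exposed to compounds for 16 hours before the ATP read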
FAS TE block: FAS thioesterase domain inhibitors, primary screen, biochemical, fluorescence intensity, uHTS; Fatty acid synthase (Homo sapiens), P49327; recombinant FAS-TE, OMFH fluorogenic substrate, fluorescence endpoint; inhibition, % at 15 µM; hit rate 0.67% among 360,000;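 active = compounds whose normalised, plate-corrected inhibition of enzyme fluorescence in the single-dose primary screen is 50% or more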;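 also: 0% = DMSO with enzyme and 100% = substrate without enzyme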
FAS-TE conf: FAS thioesterase domain inhibitors, confirmation, biochemical, fluorescence intensity, single concentration; recombinant FAS-TE, OMFH fluorogenic substrate; hit rate 45% among 2,300; shares compounds with FAS TE block; inhibition, % at 15 µM; AID 624325, 2012;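 active = compounds inhibiting the enzyme by at least 50% at 15 µM in any one of the replicates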;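 also: 0% = enzyme with DMSO only and 100% = wells lacking enzyme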
* marks the source's active call; other numbers are inactive results. Most compounds without a hit are left out; they make up all but 1.1% or so of the library.

How did Cc1cccc(NC(=O)CCNC(=O)c2ccccc2Cl)n1 do in these assays?
SENP1 FRET inh: 1; ABCB6 inh MLPCN: 103; hiPSC survival: 0; FAS TE block: -1

What do the screens show for `C=CCn1c(=O)c(CCC(=O)Nc2ccc(N3CCOCC3)cc2)nc2cc(C(F)(F)F)ccc21`?
SENP1 FRET inh: 1; ABCB6 inh MLPCN: 91; hiPSC survival: 0; FAS TE block: 4

How did CC(=O)N(C1CC(C)C(C#N)(C#N)C1(C#N)C#N)N(C)C (stereo not drawn) do in these assays?
SENP1 FRET inh: 1; ABCB6 inh MLPCN: 88; hiPSC survival: 2; FAS TE block: 54*; FAS-TE conf: 63*

How did NC(N)=N/N=C/c1cc([N+](=O)[O-])ccc1O do in these assays?
SENP1 FRET inh: 2; ABCB6 inh MLPCN: 97; hiPSC survival: -1; FAS TE block: -2

Results for CC(OC(=O)c1ccc2c(=O)n3c(nc2c1)CCC3)C(N)=O (stereo not drawn) ?
SENP1 FRET inh: -3; ABCB6 inh MLPCN: 97; hiPSC survival: -1; FAS TE block: -8

What do the screens show for `COc1cc(/C=N/NC(=O)C(Cc2c[nH]c3ccccc23)NC(=O)OCc2ccccc2)cc([N+](=O)[O-])c1O` (stereo not drawn)?
SENP1 FRET inh: 6; ABCB6 inh MLPCN: 99; hiPSC survival: -1; FAS TE block: 75*; FAS-TE conf: 75*

How did CCOc1ccc(-c2cccc(NS(=O)(=O)c3ccccc3[N+](=O)[O-])c2)nn1 do in these assays?
SENP1 FRET inh: 1; ABCB6 inh MLPCN: 103; hiPSC survival: 0; FAS TE block: 11

What do the screens show for `COc1ccccc1[C@@H]1C(c2cccc(C)c2)=NN(c2ccc(Br)cc2)[C@H]1C(=O)N1CCOC1=O`?
SENP1 FRET inh: -62; ABCB6 inh MLPCN: 96; hiPSC survival: -1; FAS TE block: 62*; FAS-TE conf: 17

How did COc1ccccc1CC(NC(C)=O)C(=O)NC1CCN(C(=O)c2ccc(C)cc2)CC1 (stereo not drawn) do in these assays?
SENP1 FRET inh: 2; ABCB6 inh MLPCN: 98; hiPSC survival: 0; FAS TE block: -6

What do the screens show for `Fc1c(F)c(C(F)(F)F)c(F)c(F)c1N/N=C\c1cccs1`?
SENP1 FRET inh: -3; ABCB6 inh MLPCN: 96; hiPSC survival: 0; FAS TE block: 63*; FAS-TE conf: 51*

How did COc1cc(/C=C(\C#N)c2nc3ccccc3s2)cc([N+](=O)[O-])c1O do in these assays?
SENP1 FRET inh: 17; ABCB6 inh MLPCN: 113; hiPSC survival: -3; FAS TE block: 51*; FAS-TE conf: 46*

Results for O=C(N/N=C/c1coc2ccc(Cl)cc2c1=O)c1ccc(O)cc1 ?
SENP1 FRET inh: 0; ABCB6 inh MLPCN: 98; hiPSC survival: 0; FAS TE block: 65*; FAS-TE conf: 37*

What do the screens show for `O=C1CC(c2cccc(Cl)c2)c2cc3c(cc2N1)CCC3` (stereo not drawn)?
SENP1 FRET inh: 0; ABCB6 inh MLPCN: 99; hiPSC survival: -3; FAS TE block: 20

Results for O=C(CCC(=O)Nc1ccc(Br)cc1)N/N=C/c1cc([N+](=O)[O-])ccc1O ?
SENP1 FRET inh: -3; ABCB6 inh MLPCN: 100; hiPSC survival: 0; FAS TE block: 56*; FAS-TE conf: 64*

How did O=C(NCC(c1ccco1)N1CCc2ccccc2C1)c1cccc(F)c1 (stereo not drawn) do in these assays?
SENP1 FRET inh: 0; ABCB6 inh MLPCN: 102; hiPSC survival: 0; FAS TE block: 7

Results for CCN(CC)CCN1C(=O)C2C(C(=O)Nc3ccc(C(C)C)cc3)C3C=CC2(O3)C1C(=O)NC1CCCCC1 (stereo not drawn) ?
SENP1 FRET inh: 2; ABCB6 inh MLPCN: 96; hiPSC survival: 0; FAS TE block: -6

Results for COc1ccccc1/C=C(\NC(=O)c1ccc(OC)c(OC)c1)C(=O)Nc1cc([N+](=O)[O-])ccc1C ?
SENP1 FRET inh: -56; ABCB6 inh MLPCN: 100; hiPSC survival: 5; FAS TE block: 60*; FAS-TE conf: 71*

How did O=C(C[C@@H]1C/C=C\C[C@H](Cc2ccc(F)cc2)C(=O)OC[C@@H](c2ccccc2)NC1=O)NCCO do in these assays?
SENP1 FRET inh: 3; ABCB6 inh MLPCN: 96; hiPSC survival: -3; FAS TE block: -7

Results for COC(CNC(=O)CCc1c(C)nc2c(-c3ccccc3)c(C)nn2c1C)OC ?
SENP1 FRET inh: 0; ABCB6 inh MLPCN: 99; hiPSC survival: 0; FAS TE block: -6

Results for CCC(C)(C)C1CCC(=NNS(=O)(=O)c2ccc(C)c([N+](=O)[O-])c2)CC1 (stereo not drawn) ?
SENP1 FRET inh: 2; ABCB6 inh MLPCN: 99; hiPSC survival: 0; FAS TE block: 73*; FAS-TE conf: 58*

What do the screens show for `O=C(COc1ccc2ccccc2c1)N[C@@H](C(=O)O)c1ccc(O)cc1`?
SENP1 FRET inh: 0; ABCB6 inh MLPCN: 94; hiPSC survival: -1; FAS TE block: -5

What do the screens show for `Nc1ccc(N(CCO)CCO)cc1`?
SENP1 FRET inh: 21; ABCB6 inh MLPCN: 106; hiPSC survival: 0; FAS TE block: -12

Results for Cc1ccc(NC(=O)CSCC(=O)N(C)CC(=O)Nc2cccc3ccccc23)cc1 ?
SENP1 FRET inh: 0; ABCB6 inh MLPCN: 100; hiPSC survival: 1; FAS TE block: -4

Results for O=C1NC(Cc2ccccc2)c2nc3ccc(Cl)cc3c(=O)n2-c2cc3ccccc3cc21 (stereo not drawn) ?
SENP1 FRET inh: -3; ABCB6 inh MLPCN: 97; hiPSC survival: 1; FAS TE block: 78*; FAS-TE conf: 11

What do the screens show for `COc1ccc(C(=O)Nn2c(SCc3cccc([N+](=O)[O-])c3)nc3ccccc3c2=O)cc1`?
SENP1 FRET inh: 1; ABCB6 inh MLPCN: 96; hiPSC survival: -1; FAS TE block: 59*; FAS-TE conf: 51*

How did Cc1ccc(-c2nnc(COC(=O)c3cc(=O)[nH]c4ccccc34)o2)cc1 do in these assays?
SENP1 FRET inh: 3; ABCB6 inh MLPCN: 90; hiPSC survival: 2; FAS TE block: 66*; FAS-TE conf: 49*

What do the screens show for `O=C(NCc1ccc(F)cc1)C(C(=O)NCc1ccc(F)cc1)c1ncc(C(F)(F)F)cc1Cl`?
SENP1 FRET inh: 4; ABCB6 inh MLPCN: 103; hiPSC survival: 0; FAS TE block: 58*; FAS-TE conf: 62*

Results for COC(=O)N1C(=O)[C@](CC(C)C)(c2ccccc2)N1C(=O)OC ?
SENP1 FRET inh: 1; ABCB6 inh MLPCN: 91; hiPSC survival: -2; FAS TE block: 85*; FAS-TE conf: 88*
